Reference: paper PMC4361317 (Nuclear medicine and biology, 2014)
Entries after “also recorded” stand apart in the source; their conditions may differ. Where a SMILES comes first, the peptide text is derived from it. Bridges are numbered along the chain shown (N, C = ends). [ ]: non-standard residue; d: D form. Aoc = NCCCCCCCC(=O)O

Key:
MC1 receptor = MC1 receptor (Homo sapiens, UniProt Q01726); assay: In vitro competitive binding, MC1 receptor, M21 human melanoma cells, ^125I-
Method in brief: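 Intact M21 cells (1.5×10^5/well) were incubated for 2 h at 37 °C with ~30,000 cpm 125I-(Tyr2)-NDP-MSH plus 10−12 to 10−5 M test compound. Medium was MEM with 25 mM HEPES pH 7.4, 0.2% BSA and 0.3 mM 1,10-phenanthroline. Cells were rinsed twice with ice-cold 0.2% BSA/0.01 M PBS pH 7.4, lysed in 1 N NaOH for 5 min and gamma counted. Triplicate; IC50 calculated.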

αvβ3 integrin receptor = αvβ3 integrin receptor (Homo sapiens, UniProt P05106+P06756); assay type: binding
Method in brief: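 M21 cells (1×10^5/well) were placed on 0.65 µm filter plates and incubated for 2 h at 25 °C with ~30,000 cpm 125I-echistatin and 10−11 to 10−4 M test compound. The binding medium was HEPES-buffered MEM pH 7.4 with BSA and phenanthroline. Bound and free ligand were separated by vacuum filtration with two ice-cold BSA/PBS pH 7.4 rinses, and the PVDF filters were gamma counted. Triplicate; IC50 calculated.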

[1] = tested on: M21 human melanoma-xenografted nude mice; details: mouse, in vivo; cited from earlier work

| Compound | IC50 (MC1 receptor) [nM] | MC1 receptor binding affinity, compared with RGD-PEG2-(Arg^11)CCMSH (MC1 receptor; M21 cells) | IC50 (αvβ3 integrin receptor) [nM] | binding affinity for αvβ3 integrin receptor (in words) (αvβ3 integrin receptor; M21 cells) | αvβ3 integrin receptor binding affinity, compared with RGD-PEG2-(Arg^11)CCMSH (αvβ3 integrin receptor; M21 cells) | melanoma uptake relative to ^99mTc-RAD-Lys-(Arg^11)CCMSH [1] [times] | melanoma uptake relative to ^99mTc-RGD-Lys-(Arg^11)CCMSHscramble [1] [times] |
| --- | --- | --- | --- | --- | --- | --- | --- |
| CC(C)[C@H](NC(=O)[C@@H]1CCCN1C(=O)[C@H](CCCNC(=N)N)NC(=O)[C@H](CS)NC(=O)[C@H](Cc1c[nH]c2ccccc12)NC(=O)[C@H](CCCNC(=N)N)NC(=O)[C@@H](Cc1ccccc1)NC(=O)[C@H](Cc1c[nH]cn1)NC(=O)[C@H](CCC(=O)O)NC(=O)[C@H](CS)NC(=O)[C@H](CS)NC(=O)CCCCCCCNC(=O)[C@@H]1CC(=O)N[C@@H](CCCNC(=N)N)C(=O)NCC(=O)N[C@@H](CC(=O)O)C(=O)N[C@H](Cc2ccc(O)cc2)C(=O)N1)C(N)=O [RGD-Aoc-(Arg^11)CCMSH] (RGD[dY]D[Aoc]CCEH[dF]RWCRPV-NH2; lactam N-5) | 1.5 ± 0.2 | stronger receptor binding affinity; also recorded: slightly stronger binding affinities | 1130 ± 26 | low micromolar range | stronger receptor binding affinity; also recorded: slightly stronger binding affinities |  |  |
| cyclic(Arg-Gly-Asp-DTyr-Asp)-Lys-(^99mTc-[Cys^3,4,10, D-Phe^7, Arg^11]α-MSH3–13) (bicyclic or more) [^99mTc-RGD-Lys-(Arg^11)CCMSH] |  |  |  |  |  | 2.5 | 2.2 |
